Measured values from ChEMBL document CHEMBL3868588, “Emestrins: Anti-Cryptococcus Epipolythiodioxopiperazines from Podospora australis” (J Nat Prod, 2016).
In brackets after ≈: the same amount, converted by molar mass.

What was measured:
[1] = tested on: Cryptococcus neoformans; assay: Antifungal activity against Cryptococcus neoformans H99 after 48 hrs by resazurin-staining based serial dilution method; format: functional; settings: var grubii H99 
How it was run: (§1)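 Serial dilution per NCCLS guidance in 96-well plates with YM test medium (1% maltose extract, 0.2% yeast extract, 0.4% agar). Compounds in DMSO, diluted in growth medium; amphotericin B positive control. Incubated at 25 °C; C. albicans ATCC 10231 read at 24 h, C. neoformans H99 at 48 h. Visual end point, OD and PrestoBlue resazurin viability; MIC = lowest concentration giving 100% inhibition versus untreated control.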

[2] = tested on: Candida albicans; assay: Antifungal activity against Candida albicans ATCC 10231 measured after 24 hrs by resazurin-staining based serial dilution method; format: functional; settings: ATCC 10231, 24 h; how it was run: as §1
[3] = Antiproliferative activity against human DU145 cells; format: functional, cell-based; settings: DU-145

SMILES | MIC [1] | MIC [2] | IC50 [3]
COc1ccc2cc1Oc1cc(ccc1OC)C(=O)O[C@H]1C=COC=C3[C@@H](O)[C@]45SS[C@](C2)(C(=O)N4[C@@H]31)N(C)C5=O | 1.6 µg/mL (≈ 2.68 µM) | > 25.6 µg/mL | 
COc1ccc2cc1Oc1cc(ccc1OC)[C@H](O)[C@]13SSS[C@@]4(C(=O)N1C)[C@H](O)C1=COC=C[C@H](OC2=O)[C@H]1N4C3=O | 6.4 µg/mL (≈ 9.93 µM) | > 25.6 µg/mL | 
COc1ccc2cc1Oc1cc(ccc1OC)[C@H](O)[C@]13SSSS[C@@]4(C(=O)N1C)[C@H](O)C1=COC=C[C@H](OC2=O)[C@H]1N4C3=O | 25.6 µg/mL (≈ 37.8 µM) | > 25.6 µg/mL | 

Now those with a lower MIC [1], led by results:

MIC [1] | MIC [2] | SMILES | IC50 [3]
0.8 µg/mL (≈ 0.866 µM) | 1.6 µg/mL (≈ 1.73 µM) | C[C@@H]1[C@H](O)[C@@H](C)/C=C/C=C/C=C/C=C/C=C/C=C/C=C/[C@H](O[C@@H]2O[C@H](C)[C@@H](O)[C@H](N)[C@@H]2O)C[C@@H]2O[C@](O)(C[C@@H](O)C[C@@H](O)[C@H](O)CC[C@@H](O)C[C@@H](O)CC(=O)O[C@H]1C)C[C@H](O)[C@H]2C(=O)O [AMPHOTERICIN B] | 
0.8 µg/mL (≈ 1.31 µM) | 6.4 µg/mL (≈ 10.4 µM) | COc1ccc2cc1Oc1cc(ccc1OC)[C@H](O)[C@]13SS[C@@]4(C(=O)N1C)[C@H](O)C1=COC=C[C@H](OC2=O)[C@H]1N4C3=O | 9.3 nM
